Test results reported in ChEMBL document CHEMBL1130120, “N-arylpiperazinyl-N'-propylamino derivatives of heteroaryl amides as functional uroselective alpha 1-adrenoceptor antagonists” (J Med Chem, 1997).

How the values were obtained:
[1] = biological target: T1, Alpha-1D adrenergic receptor (Rattus norvegicus, UniProt P23944); assay: Antagonistic activity against rat aorta for affinity estimates representative of the Alpha-1D adrenergic receptor; assay type: functional, tissue-based; conditions: read-out: pA2 (converted)
T1 sequence (P23944 whole entry): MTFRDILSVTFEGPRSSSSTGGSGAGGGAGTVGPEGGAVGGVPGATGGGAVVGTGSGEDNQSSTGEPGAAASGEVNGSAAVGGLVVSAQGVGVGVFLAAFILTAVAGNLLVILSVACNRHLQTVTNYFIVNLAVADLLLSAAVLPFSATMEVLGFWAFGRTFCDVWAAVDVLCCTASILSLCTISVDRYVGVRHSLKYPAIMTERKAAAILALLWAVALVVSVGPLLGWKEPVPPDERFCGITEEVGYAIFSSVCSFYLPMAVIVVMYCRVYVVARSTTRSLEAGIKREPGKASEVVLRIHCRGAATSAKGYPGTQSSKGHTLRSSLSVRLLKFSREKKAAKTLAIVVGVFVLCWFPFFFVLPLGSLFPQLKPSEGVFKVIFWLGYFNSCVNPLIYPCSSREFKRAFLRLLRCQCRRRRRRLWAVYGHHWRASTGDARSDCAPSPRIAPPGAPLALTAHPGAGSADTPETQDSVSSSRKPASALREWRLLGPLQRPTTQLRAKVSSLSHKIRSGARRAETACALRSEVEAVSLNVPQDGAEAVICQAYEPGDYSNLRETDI
Method in brief: (§1)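 Isolated smooth-muscle tissue with cumulative norepinephrine concentration–effect curves (rat aorta, human lower urinary tract). Affinity obtained by full Schild regression for some antagonists. […] Competitive, reversible interaction at a single subtype assumed.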

[2] = biological target: T2, Alpha-1A adrenergic receptor (Oryctolagus cuniculus, UniProt O02824); assay: Antagonistic activity against alpha 1A/1L receptor was assessed in a rabbit bladder neck functional assay; conditions: read-out: pA2 (converted)
T2 sequence (O02824 whole entry): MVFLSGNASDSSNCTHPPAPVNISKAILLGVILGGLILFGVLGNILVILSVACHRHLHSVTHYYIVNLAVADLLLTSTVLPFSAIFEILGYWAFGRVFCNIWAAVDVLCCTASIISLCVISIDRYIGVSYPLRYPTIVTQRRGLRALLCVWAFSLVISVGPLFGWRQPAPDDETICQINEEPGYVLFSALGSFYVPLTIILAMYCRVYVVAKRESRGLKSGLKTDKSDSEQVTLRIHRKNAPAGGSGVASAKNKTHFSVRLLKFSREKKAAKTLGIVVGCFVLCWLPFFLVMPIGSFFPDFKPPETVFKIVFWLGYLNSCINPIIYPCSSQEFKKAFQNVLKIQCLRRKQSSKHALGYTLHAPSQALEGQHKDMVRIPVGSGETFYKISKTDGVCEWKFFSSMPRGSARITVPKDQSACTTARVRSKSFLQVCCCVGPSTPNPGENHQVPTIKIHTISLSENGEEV

[3] = biological target: T3, Alpha-1A adrenergic receptor (Bos taurus, UniProt P18130); assay: In vitro for the displacement of [3H]prazosin binding to bovine Alpha-1A adrenergic receptor
T3 sequence (P18130 whole entry): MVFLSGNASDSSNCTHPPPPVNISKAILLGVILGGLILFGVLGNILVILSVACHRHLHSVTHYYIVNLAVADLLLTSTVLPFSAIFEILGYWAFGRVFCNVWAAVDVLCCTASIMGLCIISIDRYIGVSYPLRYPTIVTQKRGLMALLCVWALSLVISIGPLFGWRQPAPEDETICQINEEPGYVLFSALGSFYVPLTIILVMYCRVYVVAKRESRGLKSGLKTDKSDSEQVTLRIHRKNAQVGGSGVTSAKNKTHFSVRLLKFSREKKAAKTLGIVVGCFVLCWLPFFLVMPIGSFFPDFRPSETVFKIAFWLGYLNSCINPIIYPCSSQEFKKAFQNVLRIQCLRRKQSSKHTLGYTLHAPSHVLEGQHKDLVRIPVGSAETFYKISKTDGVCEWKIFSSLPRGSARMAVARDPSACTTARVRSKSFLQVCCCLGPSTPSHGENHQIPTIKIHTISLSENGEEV

[4] = biological target: T4, Adrenergic receptor alpha-1 (Homo sapiens, UniProt P35348+P25100+P35368); assay: Activity against Alpha-1 adrenergic receptor subtypes of human prostate tissue; assay type: functional
T4 sequence (P35348 whole entry): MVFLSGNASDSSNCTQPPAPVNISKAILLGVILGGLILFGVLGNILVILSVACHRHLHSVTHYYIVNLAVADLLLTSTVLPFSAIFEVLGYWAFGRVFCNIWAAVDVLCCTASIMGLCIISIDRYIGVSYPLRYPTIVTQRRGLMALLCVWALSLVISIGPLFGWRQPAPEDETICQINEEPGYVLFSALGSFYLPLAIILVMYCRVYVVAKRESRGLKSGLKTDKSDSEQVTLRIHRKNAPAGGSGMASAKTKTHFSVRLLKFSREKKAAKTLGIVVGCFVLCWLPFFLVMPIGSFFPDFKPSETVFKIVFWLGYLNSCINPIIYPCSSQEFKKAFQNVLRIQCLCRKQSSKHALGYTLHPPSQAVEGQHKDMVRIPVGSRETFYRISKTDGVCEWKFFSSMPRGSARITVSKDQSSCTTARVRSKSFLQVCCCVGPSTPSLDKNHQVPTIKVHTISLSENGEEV
T4 sequence (P25100 whole entry): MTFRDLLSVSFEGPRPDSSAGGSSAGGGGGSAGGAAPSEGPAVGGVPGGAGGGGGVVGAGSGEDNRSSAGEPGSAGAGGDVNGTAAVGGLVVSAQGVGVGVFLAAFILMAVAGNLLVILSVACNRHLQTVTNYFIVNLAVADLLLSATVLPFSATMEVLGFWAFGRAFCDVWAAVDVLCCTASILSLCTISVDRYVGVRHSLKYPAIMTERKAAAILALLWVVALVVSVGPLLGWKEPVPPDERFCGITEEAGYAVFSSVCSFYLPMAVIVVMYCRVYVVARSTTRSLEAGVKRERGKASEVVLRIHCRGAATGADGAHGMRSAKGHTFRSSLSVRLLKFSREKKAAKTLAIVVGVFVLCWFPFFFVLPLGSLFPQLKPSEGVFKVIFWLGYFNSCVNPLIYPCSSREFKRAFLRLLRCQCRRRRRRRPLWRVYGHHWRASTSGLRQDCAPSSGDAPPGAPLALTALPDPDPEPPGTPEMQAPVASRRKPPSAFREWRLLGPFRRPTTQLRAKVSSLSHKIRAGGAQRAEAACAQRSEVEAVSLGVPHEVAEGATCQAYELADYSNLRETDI
T4 sequence (P35368 whole entry): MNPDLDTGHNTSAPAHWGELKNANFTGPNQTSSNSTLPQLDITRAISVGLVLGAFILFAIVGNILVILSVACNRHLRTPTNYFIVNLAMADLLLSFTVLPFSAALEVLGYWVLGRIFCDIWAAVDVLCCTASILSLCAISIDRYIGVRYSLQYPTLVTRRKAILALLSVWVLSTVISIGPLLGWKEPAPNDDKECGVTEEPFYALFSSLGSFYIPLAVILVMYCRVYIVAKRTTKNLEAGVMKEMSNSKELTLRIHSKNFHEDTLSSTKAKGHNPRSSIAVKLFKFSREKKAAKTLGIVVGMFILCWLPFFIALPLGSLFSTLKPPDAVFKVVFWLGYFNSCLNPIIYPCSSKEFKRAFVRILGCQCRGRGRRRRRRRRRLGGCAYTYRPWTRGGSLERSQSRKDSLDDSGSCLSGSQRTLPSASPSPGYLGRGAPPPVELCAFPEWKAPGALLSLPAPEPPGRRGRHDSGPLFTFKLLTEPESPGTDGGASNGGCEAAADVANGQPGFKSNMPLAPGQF
Method in brief: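 Isolated smooth-muscle tissue with cumulative norepinephrine concentration–effect curves (rat aorta, human lower urinary tract). Affinity obtained by full Schild regression for some antagonists. Competitive, reversible interaction at a single subtype assumed.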

[5] = biological target: T5, 5-hydroxytryptamine receptor 1A (Mus musculus) (UniProt Q64264); assay: The compound's binding affinity against 5-hydroxytryptamine 1A receptor
T5 sequence (whole entry): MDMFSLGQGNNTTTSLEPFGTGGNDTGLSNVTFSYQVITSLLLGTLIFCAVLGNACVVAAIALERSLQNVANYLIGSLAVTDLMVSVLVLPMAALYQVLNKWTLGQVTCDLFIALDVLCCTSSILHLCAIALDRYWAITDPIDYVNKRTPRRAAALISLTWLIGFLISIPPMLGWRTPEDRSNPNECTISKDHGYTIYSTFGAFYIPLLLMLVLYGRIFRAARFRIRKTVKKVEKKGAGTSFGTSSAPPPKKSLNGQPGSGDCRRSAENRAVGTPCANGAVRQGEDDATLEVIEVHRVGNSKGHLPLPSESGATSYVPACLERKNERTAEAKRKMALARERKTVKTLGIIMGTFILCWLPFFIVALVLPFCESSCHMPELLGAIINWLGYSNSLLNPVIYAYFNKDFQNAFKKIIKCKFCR

D(2) dopamine receptor = D(2) dopamine receptor (Homo sapiens, UniProt P14416); assay: The compound's binding affinity against Dopamine receptor D2
[6] = biological target: Adrenergic receptor alpha-1 (Homo sapiens) (UniProt P35348+P25100+P35368); assay: The compound was screened in vitro for functional activity against Alpha-1 adrenergic receptor subtypes of human prostate tissue; method in brief: as §1
[7] = biological target: T6, Alpha-2B adrenergic receptor (Rattus norvegicus, UniProt P19328); assay: The compound's binding affinity against Alpha-2B adrenergic receptor from rat kidney homogenate in the presence of phentolamine
T6 sequence (P19328 whole entry): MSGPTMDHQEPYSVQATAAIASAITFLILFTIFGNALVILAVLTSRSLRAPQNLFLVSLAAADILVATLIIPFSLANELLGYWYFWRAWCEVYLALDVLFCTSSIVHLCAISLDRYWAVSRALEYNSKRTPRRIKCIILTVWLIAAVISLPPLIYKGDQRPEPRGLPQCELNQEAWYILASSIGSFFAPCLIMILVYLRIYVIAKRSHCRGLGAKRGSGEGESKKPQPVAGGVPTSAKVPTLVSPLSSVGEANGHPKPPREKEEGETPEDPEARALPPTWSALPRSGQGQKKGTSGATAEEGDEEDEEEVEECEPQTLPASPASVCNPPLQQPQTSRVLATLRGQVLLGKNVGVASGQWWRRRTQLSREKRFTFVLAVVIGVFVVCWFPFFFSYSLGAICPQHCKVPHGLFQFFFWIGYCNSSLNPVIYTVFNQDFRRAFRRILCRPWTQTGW

[8] = biological target: T3, Alpha-1A adrenergic receptor; assay: The compound was screened in vitro for the displacement of [3H]prazosin binding to bovine Alpha-1A adrenergic receptor

D(2) dopamine receptor, sequence (P14416 whole entry): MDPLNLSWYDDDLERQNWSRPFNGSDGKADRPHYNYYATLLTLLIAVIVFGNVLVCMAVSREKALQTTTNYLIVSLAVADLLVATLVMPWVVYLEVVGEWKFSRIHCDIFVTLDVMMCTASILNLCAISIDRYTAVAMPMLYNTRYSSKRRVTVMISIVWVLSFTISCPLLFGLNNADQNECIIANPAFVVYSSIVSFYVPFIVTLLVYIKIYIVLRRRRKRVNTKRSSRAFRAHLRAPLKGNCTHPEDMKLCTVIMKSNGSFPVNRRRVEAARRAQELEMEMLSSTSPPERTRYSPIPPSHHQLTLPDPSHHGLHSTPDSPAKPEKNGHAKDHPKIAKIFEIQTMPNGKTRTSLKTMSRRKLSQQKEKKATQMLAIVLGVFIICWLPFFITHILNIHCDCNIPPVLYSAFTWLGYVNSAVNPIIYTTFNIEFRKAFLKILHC

Row | Compound | Kb [1] [nM] | Kb [2] [nM] | Ki [3] [nM] | pA2 [4] | pKi [5] | pKi (D(2) dopamine receptor) | pA2 [6] | Ki (D(2) dopamine receptor) [nM] | Ki [7] [nM] | Ki [8] [nM]
1 | COc1ccccc1N1CCN(CCCNc2ncccc2C(=O)NC(C)(C)C)CC1 | 10 | 1.26 | 1.58 | 8.7 |  |  |  |  |  | 
2 | COc1cc(F)ccc1N1CCN(CCCNc2ncccc2C(=O)N(C)C)CC1 | 63.1 | 1.58 |  |  | 6.7 | 6.7 | 8.5 |  |  | 
3 | CN(C)C(=O)c1cccnc1NCCCN1CCN(c2ccccc2-c2ccccc2)CC1 | 63.1 | 1.26 |  |  |  |  |  | 126 | 79.4 | 
4 | COc1ccccc1N1CCN(CCCNc2ncccc2C(=O)N(C)C)CC1 | 20 | 1.58 |  |  | 7.6 | 7.4 | 8.5 |  |  | 0.794
5 | COc1cc(F)ccc1N1CCN(CCCNc2c(C(=O)N(C)C)cnc3c2c(C)nn3C)CC1 | 316 | 1.26 |  |  | 6.5 | 6.4 | 9.3 |  |  | 
6 | Cc1nn(C)c2ncc(C(=O)N(C)C)c(NCCCN3CCN(c4ccccc4OCC(F)(F)F)CC3)c12 | 126 | 0.501 |  |  | 7.5 | 8.1 | 9 |  |  | 
7 | CN(C)C(=O)c1cccnc1N1CCC(NCCOc2ccccc2OCC(F)(F)F)CC1 | 63.1 | 1.58 | 1.58 |  |  |  |  |  |  | 
